Assay results from ChEMBL document CHEMBL1158388, “Preparation of spermine conjugates with acidic retinoids with potent ribonuclease P inhibitory activity” (Eur J Med Chem, 2009).

Test: Inhibition of Dictyostelium discoideum AX2 RNase P by double reciprocal plot
Summary of the method: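 RNase P purified from D. discoideum wild-type cells; 37 °C reactions in buffer D (50 mM Tris/HCl pH 7.6, 10 mM NH4Cl, 5 mM MgCl2, 5 mM DTT) with 2–5 fmol in vitro labeled S. pombe pre-tRNASer transcript and 1.3 µg enzyme-fraction protein, 10% DMSO; stopped with formamide/EDTA dye. Ki from slopes of 1/v vs 1/[pre-tRNA] plots replotted against inhibitor concentration.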

| Structure (SMILES) | Ki [µM] |
| --- | --- |
| C/C(=C\c1ccc(C(=O)O)cc1)c1ccc2c(c1)C(C)(C)CCC2(C)C | 45 |
| CC1=C(/C=C/C(C)=C/C=C/C(C)=C\C(=O)O)C(C)(C)CCC1 [ISOTRETINOIN] | 20 |
| CC1=C(/C=C/C(C)=C/C=C/C(C)=C/CO)C(C)(C)CCC1 [RETINOL] | 1480 |
| CC1=C(/C=C/C(C)=C/C=C/C(C)=C/C(=O)O)C(C)(C)CCC1 [TRETINOIN] | 15 |
| CCS(=O)(=O)c1ccc(/C=C(\C)c2ccc3c(c2)C(C)(C)CCC3(C)C)cc1 [ETAROTENE] | 3600 |
| CCOC(=O)c1ccc(/C=C(\C)c2ccc3c(c2)C(C)(C)CCC3(C)C)cc1 [AROTINOID] | 4350 |

These reach a lower Ki. Values come first.

| Ki [µM] | Structure (SMILES) |
| --- | --- |
| 8 | COc1cc(C)c(/C=C/C(C)=C/C=C/C(C)=C/C(=O)O)c(C)c1C [ACITRETIN] |
| 2.45 | COc1cc(C)c(/C=C/C(C)=C/C=C/C(C)=C/C(=O)NCCCNCCCCNCCCN)c(C)c1C [N1-Acitretinylspermine] |
| 2.4 | CC1=C(/C=C/C(C)=C/C=C/C(C)=C/C(=O)NCCCNCCCCNCCCN)C(C)(C)CCC1 |
| 1.1 | CC1=C(/C=C/C(C)=C/C=C/C(C)=C/C(=O)N(CCCN)CCCCN(CCCN)C(=O)/C=C(C)/C=C/C=C(C)/C=C/C2=C(C)CCCC2(C)C)C(C)(C)CCC1 |
